Assay outcomes from PubChem.
FLuc inhib CS = Photinus pyralis luciferase inhibition counter-screen; P08659; ATPLite firefly luciferase biochemical luminescence, 10 min; inhibition, % at 10 µM; hit rate 1.5% among 200,000;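 active = inhibition above about 50% when tested at 10 µM, limit read from the data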
APP transl inh = APP translation inhibition; hit rate 0.82% among 190,000; SH-SY5Y APP 5'UTR-luciferase reporter, luminescence; inhibition, % at 2 µM; AID 1285;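 active = inhibition above a set limit, derived from the sample mean plus 3 SD, cut at about 45% in these data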
FLuc stim CS = firefly luciferase counter-screen for stimulation assays. ATPlite luciferase biochemical, luminescence, 10 min; 0 = ATP-free wells, 1 = DMSO control. activation factor at 10 µM. 200,000 tested, under 10 active. AID 1027;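 active = luciferase activation factor, scaled between plate controls, of at least 2 with compound at 10 µM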
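Assay system: Luciferase/luciferin reagent mix; Medium: PBS as buffer for the ATP substrate; Dosing: test compounds dosed from 2 mM stocks in 100% DMSO; Times: 10 min, room temperature; Signal: luminescence from luciferase reaction; Read-out: luciferase activation; Controls: No-ATP low control, compound-free enzyme-plus-ATP high control.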
NF-kB neuron act = compounds increasing NF-kB expression in human neuronal cells. NF-kB reporter expression; hits give high values. fold change at 12.5 µM. hit rate 1.6% among 190,000. AID 1239; in the data active = fold change above about 3.3
STAT1 activator = STAT1 signaling activation; NIH 3T3 STAT1-luciferase reporter, IFN-gamma, luminescence; 100% = IFN-gamma alone, no compound; AID 932; hit rate 2.6% among 200,000; activation (% of control), % at 5.5 µM;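 active = activation above the screen-wide mean activation plus 3 SD, cut at about 130% in these data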
APP 5'UTR act = APP 5'UTR luciferase reporter activation | SH-SY5Y APP 5'UTR luciferase reporter, luminescence; zero percent = DMSO vehicle wells | activation, % at 2 µM | hit rate 1% among 190,000;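 active = activation above a set limit, based on mean plus 3 SD of controls, cut at about 140% in these data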
Of the large screens only hits and unclear results are named; the others gave an inactive call. An excerpt weighted towards active compounds, which were near 4.8% of everything screened.

CC(C)c1nnc(NC(=O)c2cccc(-n3cnnn3)c2)s1	none
Clc1ccc(CSc2nnc(-c3ccc4c(c3)OCO4)o2)cc1	none
COc1cc(C(=O)N/N=C/C2CC=CCC2)cc(OC)c1OC (stereo not given)	APP transl inh 93
O=c1c(Cl)c(Nc2cccc(Cl)c2)cnn1-c1nc2ccccc2s1	STAT1 activator 149.8
Oc1ccccc1/C=N/Nc1cccc2cccnc12	NF-kB neuron act 12
COc1ccc(Cn2c(-c3ccc(C)cc3)c[n+]3ccccc23)cc1	none
CCC(=O)Nc1cccc(C(=O)/C=C/c2ccc(F)cc2)c1	NF-kB neuron act 3.84
CC(C)C(NC(=O)c1ccccc1F)C(=O)NCCc1ccccn1 (stereo not given)	none
Clc1ccc2c(c1)C(C1=NCCN1)c1ccccc1CS2 (stereo not given)	APP transl inh 96.8
Cc1cccc(C(=O)N[C@H](C(=O)Nc2nc(C)cs2)C(C)C)c1	none
CC1CC(C)(C)NC(=S)N1CCC(=O)N1CCc2ccccc2C1 (stereo not given)	none
CC(C)Cn1cnc2c(=O)oc3ccccc3c21	none
S=C(NCC1CCCO1)NC1CC1 (stereo not given)	none
CCN(CC)c1ccc(C=C(c2nnnn2-c2ccc(C)cc2)c2nnnn2-c2ccc(C)cc2)cc1	none
COc1ccc(CS(=O)(=O)/C(Cl)=C(/Cl)C(=O)Nc2ccc(OC)nc2)cc1	APP transl inh 84.0
Cc1ccc(C)c(C(=O)O/N=C(\N)c2ccc(Br)cc2)c1	none
COc1cc(C=O)ccc1OCCCOc1ccccc1[N+](=O)[O-]	STAT1 activator 130
Cc1ccc(-c2cc(-c3cccc(F)c3)n[nH]2)c(O)c1	NF-kB neuron act 9.62, APP 5'UTR act 215.4
COc1ccc(C(=O)/C=C/Nc2cc(C)on2)cc1	NF-kB neuron act 4.3, STAT1 activator 139
Cc1ccc(NC(=O)CCCN2C(=S)NC(C)(C)CC2C)cc1 (stereo not given)	none
CCNC(=O)NC(=O)CSc1nc2ccccc2n1CCOC	none
C/C(CC(=O)NC1CCCCC1)=N\NC(=O)Cc1ccc(-c2ccccc2)cc1	none
Cc1cc(C)c(S(=O)(=O)NCC23C=CC(O2)C2C(=O)N(c4ccccc4)C(=O)C23)c(C)c1 (stereo not given)	none
COC(=O)c1c(-c2ccccc2)csc1N1C(=O)Nc2ccccc2N1O	FLuc inhib CS 71
CCOc1ccc2c(c1)C(C)=CC(C)(C)N2S(=O)(=O)c1ccc(C)cc1	APP transl inh 95
COc1ccc(CCNCc2ccc(OCc3ccc(Cl)nc3)c(OC)c2)cc1OC	none
Cc1ccc(NC(=O)c2ccc([N+](=O)[O-])cc2Cl)nc1	STAT1 activator 135.9
Cc1ccc(C(=O)O/N=C(\c2ccccc2)c2ccncc2)cc1	none
CN(c1ccccc1C(=O)O)S(C)(=O)=O	none
COCc1nnc(NC(=O)c2ccc(OC)cc2OC)s1	FLuc inhib CS 56, NF-kB neuron act 4.4
Cc1ccc(-n2nnnc2SCC(=O)c2cc(C)n(CC3CCCO3)c2C)cc1 (stereo not given)	none (no result: APP transl inh, STAT1 activator, APP 5'UTR act)
COc1cccc(NC(=O)Nc2cc(C(=O)O)ccc2C)c1	none
Cc1cccn2cc(-c3ccc(F)cc3)nc12	FLuc inhib CS 58.6, NF-kB neuron act 5.78, STAT1 activator 130.4
CCOc1ccc(-c2nc(CSCC(=O)NCc3ccco3)c(C)o2)cc1	APP transl inh 48
CCOC(=O)c1cc2ccc3ccccc3c2s1	STAT1 activator 151.4
CCOc1ccc(-c2nnc3n2N=C(c2ccc(OC)cc2)CS3)cc1	none
FC(F)(F)c1nc2ccccc2nc1N/N=C\c1ccccc1	none
Cc1ccc(Nc2nc(COC(=O)C3CC3)cs2)cc1	FLuc inhib CS 53, NF-kB neuron act 3.6
Nc1ccc2nc(-c3ccccc3)[nH]c2c1	FLuc inhib CS 57, STAT1 activator 131
CC(C)COc1ccc(-c2nnc(-c3ccncc3)o2)cc1	STAT1 activator 136.0
COc1ccc(CCNC(=O)c2cc(-c3ccco3)on2)cc1OC	NF-kB neuron act 4.49
O=C(Cc1cn2ccsc2n1)OCc1ccccc1	NF-kB neuron act 5.3
